# In ChEMBL document CHEMBL1629686, “Substrate selectivity and a novel role in inhibitor discrimination by residue 237 in the KPC-2 beta-lactamase” (Antimicrob Agents Chemother, 2010):
# Columns and labels:
# [1] = system: Klebsiella pneumoniae; test: Ratio of Kcat/Km for Klebsiella pneumoniae 1534 beta-lactamase KPC-2 T237S mutant by spectrophotometric analysis
# Outline: (§1)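 Purified KPC-2 variant enzymes (periplasmic lysate from E. coli, preparative isoelectric focusing). Hydrolysis followed by diode-array spectrophotometry in 10 mM PBS, pH 7.4, room temperature. Enzyme at 10 nM with substrate in molar excess for pseudo-first-order conditions. Vmax and Km came from a nonlinear least-squares Michaelis-Menten fit.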
# [2] = system: Klebsiella pneumoniae; test: Activity of Klebsiella pneumoniae 1534 beta-lactamase KPC-2 T237A mutant by spectrophotometric analysis; outline: as §1
# [3] = system: Klebsiella pneumoniae; test: Ratio of Kcat/Km for Klebsiella pneumoniae 1534 beta-lactamase KPC-2 T237A mutant by spectrophotometric analysis; outline: as §1
# [4] = system: Klebsiella pneumoniae; test: Selectivity index, Ratio of Kcat/Km for Klebsiella pneumoniae 1534 beta-lactamase KPC-2 T237S mutant to ratio of Kcat/Km for Klebsiella pneumoniae 1534 beta-lactamase KPC-2 by spectrophotometric analysis
# Outline: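 Kinetics used purified enzymes in 10 mM PBS, pH 7.4, room temperature, with 10 nM enzyme and substrate in excess. Km and Vmax came from a Michaelis-Menten fit. kcat/Km of the variant was compared with wild type as ΔΔG = −RT ln of the kcat/Km ratio.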
# [5] = system: Escherichia coli; test: Antimicrobial activity against Escherichia coli DH10B harboring plasmid pBR322-catI carrying beta-lactamase KPC-2 by agar dilution method in presence of beta-lactamase inhibitor Tazobactam; type: functional; conditions: K-12 DH10B
# Outline: (§2)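 LB agar dilution MIC following CLSI criteria, inoculated with a Steers replicator. Tested as piperacillin-tazobactam at a fixed 8:1 ratio.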
# [6] = system: Escherichia coli; test: Antimicrobial activity against Escherichia coli DH10B harboring plasmid pBC SK(+) carrying wild type beta-lactamase KPC-2 by agar dilution method in presence of beta-lactamase inhibitor Tazobactam; type: functional; conditions: K-12 DH10B
# Outline: (§3)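 LB agar dilution MICs by CLSI criteria, inoculated with a Steers replicator. […] Strains were E. coli DH10B with or without pBC SK(+) carrying wild-type blaKPC-2 or a position 237 variant.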
# [7] = system: Escherichia coli; test: Antimicrobial activity against Escherichia coli DH10B harboring beta-lactamase KPC-2 T237A mutant by agar dilution method in presence of beta-lactamase inhibitor Tazobactam; type: functional; conditions: K-12 DH10B; outline: as §3
# [8] = system: Escherichia coli; test: Antimicrobial activity against Escherichia coli DH10B harboring beta-lactamase KPC-2 T237N mutant by agar dilution method in presence of beta-lactamase inhibitor Tazobactam; type: functional; conditions: K-12 DH10B; outline: as §3
# [9] = system: Escherichia coli; test: Antimicrobial activity against Escherichia coli DH10B harboring beta-lactamase KPC-2 T237S mutant by agar dilution method in presence of beta-lactamase inhibitor Tazobactam; type: functional; conditions: K-12 DH10B; outline: as §3
# [10] = system: Escherichia coli; test: Antimicrobial activity against Escherichia coli DH10B harboring plasmid […] by agar dilution method in presence of beta-lactamase inhibitor Tazobactam; type: functional; conditions: K-12 DH10B; outline: as §2
# [11] = system: Escherichia coli; test: Antimicrobial activity against Escherichia coli DH10B harboring plasmid pBR322-catI carrying beta-lactamase KPC-2 by agar dilution method in presence of beta-lactamase inhibitor clavulanic acid; type: functional; conditions: K-12 DH10B
# [12] = system: Escherichia coli; test: Antimicrobial activity against Escherichia coli DH10B harboring plasmid pBC SK(+) carrying wild type beta-lactamase KPC-2 by agar dilution method in presence of beta-lactamase inhibitor Sulbactam; type: functional; conditions: K-12 DH10B
# Outline: (§4)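 LB agar dilution MICs by CLSI criteria, applied with a Steers replicator. […] Hosts were E. coli DH10B carrying pBC SK(+) with wild-type blaKPC-2 or a position 237 variant.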
# [13] = system: Escherichia coli; test: Antimicrobial activity against Escherichia coli DH10B harboring beta-lactamase KPC-2 T237G mutant by agar dilution method in presence of beta-lactamase inhibitor clavulanic acid; type: functional; conditions: K-12 DH10B
# Outline: (§5)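 LB agar dilution MICs per CLSI criteria, inoculated with a Steers replicator. […] Strains: E. coli DH10B alone, DH10B carrying empty pBC SK(+), or DH10B carrying pBC SK(+)-blaKPC-2 position 237 variants made by site-saturation mutagenesis and confirmed by sequencing. Plasmid selection used 20 mg/liter chloramphenicol.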
# [14] = system: Escherichia coli; test: Antimicrobial activity against Escherichia coli DH10B harboring beta-lactamase KPC-2 T237G mutant by agar dilution method in presence of beta-lactamase inhibitor Sulbactam; type: functional; conditions: K-12 DH10B; outline: as §4
# [15] = system: Escherichia coli; test: Antimicrobial activity against Escherichia coli DH10B harboring beta-lactamase KPC-2 T237I mutant by agar dilution method in presence of beta-lactamase inhibitor Sulbactam; type: functional; conditions: K-12 DH10B; outline: as §4
# [16] = system: Escherichia coli; test: Antimicrobial activity against Escherichia coli DH10B harboring beta-lactamase KPC-2 T237M mutant by agar dilution method in presence of beta-lactamase inhibitor Sulbactam; type: functional; conditions: K-12 DH10B; outline: as §4
# [17] = system: Escherichia coli; test: Antimicrobial activity against Escherichia coli DH10B harboring beta-lactamase KPC-2 T237Y mutant by agar dilution method in presence of beta-lactamase inhibitor Sulbactam; type: functional; conditions: K-12 DH10B; outline: as §4
# [18] = system: Escherichia coli; test: Antimicrobial activity against Escherichia coli DH10B harboring beta-lactamase KPC-2 T237N mutant by agar dilution method in presence of beta-lactamase inhibitor clavulanic acid; type: functional; conditions: K-12 DH10B; outline: as §4
# [19] = system: Escherichia coli; test: Antimicrobial activity against Escherichia coli DH10B harboring beta-lactamase KPC-2 T237S mutant by agar dilution method in presence of beta-lactamase inhibitor Sulbactam; type: functional; conditions: K-12 DH10B; outline: as §4
# [20] = system: Escherichia coli; test: Antimicrobial activity against Escherichia coli DH10B harboring beta-lactamase KPC-2 T237E mutant by agar dilution method in presence of beta-lactamase inhibitor clavulanic acid; type: functional; conditions: K-12 DH10B; outline: as §4
# [21] = system: Escherichia coli; test: Antimicrobial activity against Escherichia coli DH10B harboring beta-lactamase KPC-2 T237E mutant by agar dilution method in presence of beta-lactamase inhibitor Sulbactam; type: functional; conditions: K-12 DH10B; outline: as §4
# [22] = system: Escherichia coli; test: Antimicrobial activity against Escherichia coli DH10B harboring beta-lactamase KPC-2 T237R mutant by agar dilution method in presence of beta-lactamase inhibitor clavulanic acid; type: functional; conditions: K-12 DH10B; outline: as §5
# [23] = system: Escherichia coli; test: Antimicrobial activity against Escherichia coli DH10B by agar dilution method in presence of beta-lactamase inhibitor clavulanic acid; type: functional; conditions: K-12 DH10B; outline: as §5
# [24] = system: Escherichia coli; test: Antimicrobial activity against Escherichia coli DH10B by agar dilution method in presence of beta-lactamase inhibitor Sulbactam; type: functional; conditions: K-12 DH10B; outline: as §5
# [25] = system: Escherichia coli; test: Antimicrobial activity against Escherichia coli DH10B harboring plasmid […] by agar dilution method in presence of beta-lactamase inhibitor clavulanic acid; type: functional; conditions: K-12 DH10B; outline: as §5
# [26] = system: Escherichia coli; test: Antimicrobial activity against Escherichia coli DH10B harboring plasmid […] by agar dilution method in presence of beta-lactamase inhibitor Sulbactam; type: functional; conditions: K-12 DH10B; outline: as §5
smiles,measurement,setting,value
CCN1CCN(C(=O)N[C@@H](C(=O)N[C@@H]2C(=O)N3[C@@H]2SC(C)(C)[C@@H]3C(=O)O)c2ccccc2)C(=O)C1=O [PIPERACILLIN],kcat/Km,[1],7e+06 M⁻¹ s⁻¹
same,Km,[2],12 µM
same,kcat,[2],42 s⁻¹
same,kcat/Km,[3],3.5e+06 M⁻¹ s⁻¹
same,fold change (FC),[4],2.7
same,MIC,[5],64 µg/mL
same,MIC,[6],8 µg/mL
same,MIC,[7],4 µg/mL
same,MIC,[8],1 µg/mL
same,MIC,[9],8 µg/mL
same,MIC,[10],0.5 µg/mL
CC1(C)S[C@@H]2[C@H](NC(=O)[C@H](N)c3ccccc3)C(=O)N2[C@H]1C(=O)O [AMPICILLIN],MIC,[11],32 µg/mL
same,MIC,[12],128 µg/mL
same,MIC,[13],1 µg/mL
same,MIC,[14],16 µg/mL
same,MIC,[15],16 µg/mL
same,MIC,[16],16 µg/mL
same,MIC,[17],8 µg/mL
same,MIC,[18],4 µg/mL
same,MIC,[19],128 µg/mL
same,MIC,[20],8 µg/mL
same,MIC,[21],8 µg/mL
same,MIC,[22],1 µg/mL
same,MIC,[23],1 µg/mL
same,MIC,[24],1 µg/mL
same,MIC,[25],1 µg/mL
same,MIC,[26],1 µg/mL
